Consider 1 compound from ChEMBL document CHEMBL4014344, “Discovery of the Soluble Guanylate Cyclase Stimulator Vericiguat (BAY 1021189) for the Treatment of Chronic Heart Failure” (J Med Chem, 2017).

The source made the active and inactive calls. The rule behind the calls is not given here.

A short description of data set [1]: Stimulation of rat sGC expressed in CHO cells using GTP as substrate assessed as increase in cGMP formation treated for 6 mins in presence of sGC inhibitor ODQ by luminescence assay. Type of data set: cell-based. The method in brief: (§1)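 CHO reporter cells overexpressing sGC, cultured 1 or 2 d, then loaded 3 h with coelenterazine in calcium-free Tyrode. Compound serial dilutions applied 6 min. Calcium added (final 3 mM) and luminescence read for 40 s by CCD camera. SNAP co-applied at 30 or 100 nM where stated. ODQ condition: 10 μM ODQ pretreatment for 3 h.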

In data set [2] the test system is Heart. Kind of data set: Cardiotoxicity in Wistar rat assessed as effect on heart rate administered for 20 mins. Format: toxicity, tissue-based. The method in brief:
(§2)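 Male Wistar rats (200−250 g) anesthetized with Narcoren 100 mg/kg ip. Excised heart Langendorff-perfused at constant flow 10 mL/min with Krebs−Henseleit buffer gassed with 95% O2/5% CO2. Values expressed as relative change from baseline before compound application.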

The nature of data set [3]: Stimulation of rat sGC expressed in CHO cells using GTP as substrate assessed as increase in cGMP formation treated for 6 mins in presence of 30 nM SNAP by luminescence assay. Format: cell-based. The method in brief: as §1
Data set [4] is described as follows: Clearance in rat hepatocytes at 1 uM up to 90 mins by LC-MS/MS analysis. Format: ADME, cell-based, Hepatocyte. A digest of the protocol:
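Rat hepatocytes at 1 × 10^6 viable cells/mL (trypan blue-corrected) in Williams' medium E, 1 μM substrate, MeCN ≤1%, 37 °C, pH 7.4. Sampled at 2−90 min, quenched with MeCN, analysed by LC-MS/MS.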

A further data set deals with Cytochrome P450 2C19 (Homo sapiens, UniProt P33261). The experiment in a line: Inhibition of human liver microsomes CYP2C19 using S-mephenytoin as substrate. Format: ADME. (Microsomes from liver hold many membrane-bound enzymes, among them those of drug oxidation.)
Chain of Cytochrome P450 2C19 (P33261 whole entry): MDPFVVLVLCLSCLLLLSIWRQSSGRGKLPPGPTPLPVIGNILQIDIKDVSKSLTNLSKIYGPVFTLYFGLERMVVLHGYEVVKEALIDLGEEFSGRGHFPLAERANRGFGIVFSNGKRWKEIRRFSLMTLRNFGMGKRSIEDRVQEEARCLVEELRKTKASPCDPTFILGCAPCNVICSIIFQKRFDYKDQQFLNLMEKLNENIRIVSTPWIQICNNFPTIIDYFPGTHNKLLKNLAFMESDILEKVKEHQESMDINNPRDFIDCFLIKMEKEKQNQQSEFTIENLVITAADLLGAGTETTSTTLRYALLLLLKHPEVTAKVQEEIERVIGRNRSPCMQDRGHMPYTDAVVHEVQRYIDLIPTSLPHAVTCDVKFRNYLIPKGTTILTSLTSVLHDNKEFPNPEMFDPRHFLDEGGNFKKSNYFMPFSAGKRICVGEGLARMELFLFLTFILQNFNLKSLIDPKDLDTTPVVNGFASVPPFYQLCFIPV
The species named for another data set is Homo sapiens. Kind of data set: Stimulation of sGC (unknown origin) using alpha-[32P]-GTP as substrate assessed as increase in [32P]-cGMP formation at 100 uM in presence of sGC inhibitor ODQ. A digest of the protocol: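 Purified recombinant sGC (0.2 μg/mL) assayed by [32P]-cGMP formation from α-[32P]-GTP, with 200 μM GTP, 3 mM Mn2+/Mg2+ and 1 mM cGMP. Substrate turnover kept <10%. DMSO ≤1% (v/v). ODQ present. Activity expressed as x-fold over basal. Duplicates, repeated five times.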

In data set [5] the test system is Heart. Kind of data set: Cardiotoxicity in Wistar rat assessed as effect on contractility administered for 20 mins. Format: toxicity, tissue-based. A digest of the protocol: as §2
Another data set has as its system Aorta. Kind of data set: Inhibition of phenylephrine-induced contractions in Chinchilla rabbit aortic rings administered at the beginning of the last resting period of 28 mins. Format: functional. To be noted: Oryctolagus cuniculus.
Data set [6] concerns Rattus norvegicus. Kind of data set: Antihypertensive activity in L-NAME-treated renin transgenic rat co-expressing RenTG(mRRen2)27 assessed as reduction in heart hypertrophy in right ventricle administered qd via oral gavage up to 21 days relative to control. Format: functional. A digest of the protocol: (§3)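 Renin transgenic RenTG(mRRen2)27 male rats, 8 weeks old, on L-NAME drinking water (50 mg/L). Dosed by gavage qd with placebo (n = 20) or 3 or 10 mg/kg/day (n = 15 each). At day 22 animals were anesthetized and sacrificed, and left and right ventricles were dissected and weighed for hypertrophy. Unpaired t test versus placebo.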

Data set [7] in a line: Stimulation of rat sGC expressed in CHO cells using GTP as substrate assessed as increase in cGMP formation treated for 6 mins by luminescence assay. Type of data set: cell-based. A digest of the protocol: as §1
The next data set has as its system Saphenous artery. The experiment in a line: Vasorelaxant activity in normal Chinchilla rabbit saphenous artery ring administered at the beginning of the last resting period of 28 mins. Type of data set: functional. Particulars: Oryctolagus cuniculus.
The subject of data set [8] is Rattus norvegicus. The experiment in a line: Effect on mortality in L-NAME-treated renin transgenic rat co-expressing RenTG(mRRen2)27 assessed as survival rate at 3 mg/kg administered qd via oral gavage up to 21 days (reference value: 25%). Format: functional. Particulars: 504 h.
The target of another data set is Cytochrome P450 2D6 (Homo sapiens, UniProt P10635). Kind of data set: Inhibition of human liver microsomes CYP2D6 using dextromethorphan as substrate. Type of data set: ADME.
Chain of Cytochrome P450 2D6 (P10635 whole entry): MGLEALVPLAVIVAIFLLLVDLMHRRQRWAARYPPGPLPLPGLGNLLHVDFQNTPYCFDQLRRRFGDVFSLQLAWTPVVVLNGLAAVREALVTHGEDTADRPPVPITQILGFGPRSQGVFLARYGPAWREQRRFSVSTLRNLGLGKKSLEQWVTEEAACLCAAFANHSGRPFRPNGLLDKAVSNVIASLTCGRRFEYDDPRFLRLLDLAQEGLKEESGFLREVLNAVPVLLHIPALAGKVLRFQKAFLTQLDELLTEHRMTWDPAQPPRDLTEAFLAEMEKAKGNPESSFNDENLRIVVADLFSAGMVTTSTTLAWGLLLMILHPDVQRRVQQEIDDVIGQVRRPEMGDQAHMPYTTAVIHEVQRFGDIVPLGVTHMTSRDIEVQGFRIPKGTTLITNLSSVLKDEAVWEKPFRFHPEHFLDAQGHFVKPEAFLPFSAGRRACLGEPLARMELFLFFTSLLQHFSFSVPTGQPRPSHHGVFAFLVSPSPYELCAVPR
A short description of data set [9]: Volume of distribution at steady state in iv dosed Wistar rat after 24 hrs by LC-MS analysis. Format: ADME, organism-based. To be noted: in vivo, read-out: Vdss. A digest of the protocol: (§4)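 Male Wistar rats and female beagle dogs. iv in plasma/DMSO (rat) or H2O/PEG 400/EtOH (dog). Oral gavage in H2O/PEG 400/EtOH for both. Rats jugular-catheterised ≥1 d before dosing. Usually >10 blood samples, at least two after 24 h. Plasma quantified by LC-MS with internal standard. CL, t1/2, Vss and F calculated from plasma curves. Blood clearance via blood/plasma ratio (20 min blood incubation).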

The test system of data set [10] is Rattus norvegicus. Kind of data set: Antihypertensive activity in L-NAME-treated renin transgenic rat co-expressing RenTG(mRRen2)27 assessed as reduction in systolic blood pressure increase at 3 to 10 mg/kg, administered qd via oral gavage up to 21 days. Format: functional, organism-based. The method in brief:
(§5)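 Male RenTG(mRRen2)27 rats, 8 weeks old, given L-NAME in drinking water (50 mg/L) throughout. Randomised to placebo (2 mL/kg qd, n = 20) or 3 and 10 mg/kg/day po by gavage qd (n = 15 per group). Tail-cuff blood pressure on day 0, 7, 14 and 21. Plasma taken at day 22 end. Unpaired t test, mean ± SEM.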

The target of data set [11] is T1, Cytochrome P450 3A4 (Homo sapiens, UniProt P08684). The experiment in a line: Inhibition of human liver microsomes CYP3A4 using testosterone as substrate. Format: ADME.
T1 sequence (P08684 whole entry): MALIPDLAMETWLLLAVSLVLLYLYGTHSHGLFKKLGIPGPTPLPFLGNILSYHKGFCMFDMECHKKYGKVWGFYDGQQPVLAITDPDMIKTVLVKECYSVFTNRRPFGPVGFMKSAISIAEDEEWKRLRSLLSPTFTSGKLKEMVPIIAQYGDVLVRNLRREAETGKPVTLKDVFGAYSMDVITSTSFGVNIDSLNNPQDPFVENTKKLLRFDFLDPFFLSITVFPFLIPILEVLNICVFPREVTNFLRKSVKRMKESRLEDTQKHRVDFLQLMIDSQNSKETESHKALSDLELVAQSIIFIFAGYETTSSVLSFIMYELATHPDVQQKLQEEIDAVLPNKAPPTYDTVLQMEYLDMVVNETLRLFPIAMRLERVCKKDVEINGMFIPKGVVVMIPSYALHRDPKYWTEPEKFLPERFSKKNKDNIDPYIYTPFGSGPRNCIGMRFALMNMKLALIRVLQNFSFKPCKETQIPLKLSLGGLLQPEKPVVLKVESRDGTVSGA
Data set [12] in a line: Oral bioavailability in Beagle dog administered via oral gavage after 24 hrs by LC-MS analysis. Particulars: in vivo. Format: ADME, organism-based, Canis lupus familiaris. The method in brief: as §4
The test system of data set [13] is Rattus norvegicus. Kind of data set: Effect on mortality in L-NAME-treated renin transgenic rat co-expressing RenTG(mRRen2)27 assessed as increase in survival rate administered qd via oral gavage up to 21 days. Type of data set: functional. The method in brief: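 L-NAME (50 mg/L, drinking water) treated male RenTG(mRRen2)27 rats aged 8 weeks. Placebo (n = 20) or 3 or 10 mg/kg/day by oral gavage qd (n = 15/group). Survival checked on days 1, 8, 15 and at study end (day 22).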

Data set [14] in a line: Drug metabolism in human hepatocytes assessed as CYP-mediated methyl 4,6-diamino-2-(5-fluoro-1H-pyrazolo[3,4-b]pyridin-3-yl)pyrimidin-5-ylcarbamate metabolite formation. Format: ADME, cell-based.
The target of data set [15] is T1, Cytochrome P450 3A4. Kind of data set: Inhibition of human liver microsomes CYP3A4 using midazolam as substrate preincubated with compound followed by substrate addition. Format: ADME.
Data set [16] relates to Heart. The experiment in a line: Antihypertensive activity in Wistar Langendorff-perfused heart rat model assessed as reduction in coronary perfusion pressure administered for 20 mins. Type of data set: functional, tissue-based. The method in brief: as §2
Data set [17] in a line: Clearance in iv dosed Beagle dog blood after 24 hrs by LC-MS analysis. Particulars: whole blood. Format: ADME, organism-based, Canis lupus familiaris. The method in brief:
as §4

Data set [18] deals with Rattus norvegicus. Kind of data set: Antihypertensive activity in L-NAME-treated renin transgenic rat co-expressing RenTG(mRRen2)27 assessed as reduction in plasma ANP levels at 3 to 10 mg/kg administered qd via oral gavage up to 21 days. Format: functional, organism-based. A digest of the protocol:
as §5

In data set [19] the test system is Rattus norvegicus. Kind of data set: Antihypertensive activity in L-NAME-treated renin transgenic rat co-expressing RenTG(mRRen2)27 assessed as reduction in heart hypertrophy in left ventricle administered qd via oral gavage up to 21 days. Format: functional. The method in brief: as §3

For `COC(=O)Nc1c(N)nc(-c2nn(Cc3ccccc3F)c3ncc(F)cc23)nc1N` [VERICIGUAT], the EC50 (in general, the concentration at which the effect is half-maximal) in [1] was 256 nM; in data set [3], 39 nM; in [7] it was 1000 nM. The Activity entry in the data set with Heart [2] is “Non-Toxic”; in the data set on Heart [5], “Non-Toxic”; with Rattus norvegicus [6], “Dose-dependent effect”; in the data set with Rattus norvegicus [13], “Dose-dependent effect”; with Heart [16], “Dose-dependent effect”; in the data set with Rattus norvegicus [19], “Dose-dependent effect”. In addition, the CLhep predicted at 1 µM in [4] was 1.67 mL/min/kg. The IC50 (in general, the concentration needed to halve the response being measured) against Cytochrome P450 2C19 is over 50000 nM; in the data set with Aorta, 692 nM; in the data set on Saphenous artery, 5.6 nM; on Cytochrome P450 2D6, over 50000 nM; against Cytochrome P450 3A4 [11], over 50000 nM; at Cytochrome P450 3A4 [15], over 50000 nM. Also, in the data set filed under Homo sapiens, the result was inactive. In addition, in the data set on Rattus norvegicus [8], the survival at 3 mg/kg is 70%. Further, in [9], the Vd came to 1 L/kg. Also, the result in the data set on Rattus norvegicus [10] and with Rattus norvegicus [18] was Active. The bioavailability – broadly, dose-corrected exposure relative to a reference, in per cent – in [12] came out at 75%. Moreover, the Drug metabolism result in [14] was “Metabolite_Detected”. Besides, in data set [17], the clearance (commonly a measure of how efficiently the substance is removed, as volume per time) is 3.33 mL/min/kg.
